In brackets after ≈: the same amount, converted by molar mass.
How the values were obtained:
Homo sapiens = species: Homo sapiens; assay: In vitro growth inhibitory activity against human lymphoblastic leukemia cells; assay type: functional; settings: read-out: ID50 (the source's name)
Summary of the method: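 CCRF-CEM human lymphoblastic leukemia cells in log-phase growth; compounds dissolved in Me₂SO, final growth medium 1% Me₂SO.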

[1] = In vitro growth inhibitory activity for effect on melting temperature of DNA was determined
Summary of the method: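 DNA thermal denaturation; ΔTm = Tm of DNA-drug complex minus Tm of DNA. Drug 1.4×10⁻⁴ M, DNA (P) 1.4×10⁻³ M in 0.01 M phosphate buffer pH 7.0 with 5×10⁻³ M EDTA and 5% dimethyl sulfoxide.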

[2] = Therapeutic Index measured as the MTD/MED ratio compared to that of compound 3; settings: read-out: Therapeutic index
Summary of the method: (§1)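 Therapeutic index is MTD/MED, with ip dosing in 10% dimethyl sulfoxide-saline on a qd 1-4 or q4d 1, 5, 9 schedule. MED is the dose giving a 40% increase in life span over control in P-388-bearing mice. MTD is the LD10 in tumor-free male CDF1 mice (18-23 g) over 21 days, read from a log dose vs. percent mortality plot and averaged over 2-3 experiments.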

[3] = Therapeutic Index measured as the MTD/MED ratio compared to that of compound 4; settings: read-out: Therapeutic index; summary of the method: as §1
P388 [4] = assay: Maximum tolerated dose was compared to 7-(2,3-Epoxypropoxy)-actinomycin D against P-388 leukemia in mice(4 days); assay type: functional, Mus musculus
Summary of the method: (§2)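 Tumor-free male CDF1 mice (18-23 g) received a broad dose range ip in 10% dimethyl sulfoxide-saline, either on days 1, 5, 9 (three injections) or on 4 successive days (qd 1-4). Deaths were recorded over 21 days. MTD was the dose lethal to 10% (LD10), taken from a plot of log dose vs percent mortality. Average of two experiments.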

P388 [5] = assay: Antitumor activity against P-388 lymphocytic leukemia in CDF1 hybrid male mice measured as percent increase in lifespan(1.8 mg/kg),ip; assay type: functional, Mus musculus
Summary of the method: (§3)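 Male CDF1 mice (18-23 g) were inoculated ip with 10⁶ P-388 cells on day 0. Drug was given ip in 10% dimethyl sulfoxide-saline on days 1, 5 and 9. Test solutions were kept at 0-4 °C, protected from light, and checked periodically for stability and homogeneity by TLC and HPLC. Read-out was survival, median survival time, increase in life span and tumor-free cures per 7 animals.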

P388 [6] = assay: Maximum tolerated dose was compared to 7-(2,3-Epoxypropoxy)-actinomycin D against P-388 leukemia in mice(3 days); assay type: functional, Mus musculus; summary of the method: as §2
P388 [7] = assay: Number of mice with P-388 lymphocytic leukemia cured( 1.2 mg/kg),ip; 3/7; assay type: functional, Mus musculus; summary of the method: as §3
P388 [8] = assay: Minimum effective dose was compared to 7-(2,3-Epoxypropoxy)-actinomycin D against P-388 leukemia in mice(4 days); assay type: functional, Mus musculus
Summary of the method: (§4)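 MED was the dose (mg/kg) giving a 40% increase in life span over control in mice bearing ip P-388 leukemia. Drug was given ip in 10% dimethyl sulfoxide-saline on a q4d 1, 5, 9 (three injections) or qd 1-4 (four injections) schedule.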

P388 [9] = assay: Antitumor activity against P-388 lymphocytic leukemia in CDF1 hybrid male mice measured as percent increase in lifespan( 0.3 mg/kg),ip; assay type: functional; settings: Mus musculus; summary of the method: as §3
P388 [10] = assay: Antitumor activity against P-388 lymphocytic leukemia in CDF1 hybrid male mice measured as median survival time ( 1.2 mg/kg),ip; assay type: functional, Mus musculus; summary of the method: as §3
P388 [11] = assay: Number of mice with P-388 lymphocytic leukemia cured( 0.6 mg/kg),ip; 1/7; assay type: functional, Mus musculus; summary of the method: as §3
P388 [12] = assay: Antitumor activity against P-388 lymphocytic leukemia in CDF1 hybrid male mice measured as percent increase in lifespan( 2.4 mg/kg),ip; assay type: functional; settings: Mus musculus; summary of the method: as §3
P388 [13] = assay: Minimum effective dose was determined compared to 7-(2,3-Epoxypropoxy)-actinomycin D against P-388 leukemia in mice(3 days); assay type: functional, Mus musculus; set-up: unit: mg/kg; summary of the method: as §4
P388 [14] = assay: Number of mice with P-388 lymphocytic leukemia cured.( 0.15 mg/kg),ip; 0/7; assay type: functional, Mus musculus; summary of the method: as §3
P388 [15] = assay: Number of mice with P-388 lymphocytic leukemia cured( 2.4 mg/kg),ip; 2/7; assay type: functional, Mus musculus; summary of the method: as §3
P388 [16] = assay: Number of mice with P-388 lymphocytic leukemia cured.( 1.8 mg/kg),ip; 3/7; assay type: functional, Mus musculus
P388 [17] = assay: Antitumor activity against P-388 lymphocytic leukemia in CDF1 hybrid male mice measured as median survival time ( 0.3 mg/kg),ip; assay type: functional, Mus musculus; summary of the method: as §3
P388 [18] = assay: Antitumor activity against P-388 lymphocytic leukemia in CDF1 hybrid male mice measured as percent increase in lifespan( 0.6 mg/kg),ip; assay type: functional; settings: Mus musculus; summary of the method: as §3
P388 [19] = assay: Antitumor activity against P-388 lymphocytic leukemia in CDF1 hybrid male mice measured as percent increase in lifespan( 0.15 mg/kg),ip; assay type: functional; settings: Mus musculus; summary of the method: as §3
P388 [20] = assay: Number of mice with P-388 lymphocytic leukemia cured( 0.3 mg/kg),ip; 1/7; assay type: functional, Mus musculus; summary of the method: as §3
P388 [21] = assay: Antitumor activity against P-388 lymphocytic leukemia in CDF1 hybrid male mice measured as median survival time ( 0.6 mg/kg),ip; assay type: functional, Mus musculus; summary of the method: as §3
P388 [22] = assay: Antitumor activity against P-388 lymphocytic leukemia in CDF1 hybrid male mice measured as median survival time (1.8 mg/kg),ip; assay type: functional, Mus musculus; summary of the method: as §3
P388 [23] = assay: Antitumor activity against P-388 lymphocytic leukemia in CDF1 hybrid male mice measured as median survival time ( 0.15 mg/kg),ip; assay type: functional, Mus musculus; summary of the method: as §3
P388 [24] = assay: Antitumor activity against P-388 lymphocytic leukemia in CDF1 hybrid male mice measured as median survival time ( 2.4 mg/kg),ip; assay type: functional, Mus musculus; summary of the method: as §3
P388 [25] = assay: Antitumor activity against P-388 lymphocytic leukemia in CDF1 hybrid male mice measured as percent increase in (1.2 mg/kg),ip; assay type: functional, Mus musculus; summary of the method: as §3

CCN(CC)C(=O)c1c2nc3c(C(=O)N(CC)CC)ccc(C)c3oc-2c(C)c(=O)c1N gave an IC50 (Homo sapiens) of about 10 µg/mL (≈ 22.8 µM) and a DNA melting temperature shift (ΔTm) [1] of 0 °C.
With Cc1c2oc3c(C)c(OCC(O)CO)cc(C(=O)N[C@@H]4C(=O)N[C@H](C(C)C)C(=O)N5CCC[C@H]5C(=O)N(C)CC(=O)N(C)[C@@H](C(C)C)C(=O)O[C@@H]4C)c3nc-2c(C(=O)N[C@@H]2C(=O)N[C@H](C(C)C)C(=O)N3CCC[C@H]3C(=O)N(C)CC(=O)N(C)[C@@H](C(C)C)C(=O)O[C@@H]2C)c(N)c1=O (some centres not stated) the selectivity ratio [2] was 12 and the selectivity ratio [3] was 6.
With Cc1c2oc3c(C)c(OCC4CO4)cc(C(=O)N[C@@H]4C(=O)N[C@H](C(C)C)C(=O)N5CCC[C@H]5C(=O)N(C)CC(=O)N(C)[C@@H](C(C)C)C(=O)O[C@@H]4C)c3nc-2c(C(=O)N[C@@H]2C(=O)N[C@H](C(C)C)C(=O)N3CCC[C@H]3C(=O)N(C)CC(=O)N(C)[C@@H](C(C)C)C(=O)O[C@@H]2C)c(N)c1=O (some centres not stated) the MTD (P388 [4]) was 1.6, the ILS (P388 [5]) was 300% and the MTD (P388 [6]) was 3.6. It also gave a Cure (P388 [7]) of 3, an MED (P388 [8]) of 0.0375 and an ILS at 0.3 mg/kg (P388 [9]) of 263%. For the same molecule, the MST (P388 [10]) was 43 days, the Cure (P388 [11]) was 1 and the ILS at 2.4 mg/kg (P388 [12]) was 136%. For the same molecule, the MED (P388 [13]) was 0.05, the Cure (P388 [14]) was 0 and the IC50 (Homo sapiens) was 0.009 µg/mL (≈ 0.00678 µM). The Cure (P388 [15]) was 2, the Cure (P388 [16]) was 3 and the MST (P388 [17]) was 40 days. It also gave an ILS at 0.6 mg/kg (P388 [18]) of 255%, an ILS at 0.15 mg/kg (P388 [19]) of 164% and a Cure (P388 [20]) of 1. For the same molecule, the MST (P388 [21]) was 41 days, the MST (P388 [22]) was 44 days and the MST (P388 [23]) was 29 days. For the same molecule, the MST (P388 [24]) was 26 days and the ILS (P388 [25]) was 291%.

Source: ChEMBL document CHEMBL1121953, “Carbon-7 substituted actinomycin D analogues as improved antitumor agents: synthesis and DNA-binding and biological properties” (J Med Chem, 1982)
